From ChEMBL document CHEMBL1127406 (J Med Chem, 1994) come the findings set out here.

What is called IC50 is the concentration that gives 50% inhibition. High values mean lower potency, low ones higher potency.

Each structure is given as a SMILES string.

For one assay, the species on record is Cavia porcellus. As to the kind of experiment: Inhibition of electrically induced smooth muscle contraction in guinea pig ileum. Format: functional. In a few lines:
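Longitudinal muscle-myenteric plexus strips from ileum of male Hartley guinea pigs (250-500 g), held in 37 °C oxygenated Krebs buffer, 1 g tension. Transmural stimulation at 0.1 Hz, 0.4-ms supramaximal pulses; no peptidase inhibitors. Cumulative agonist doses, 3 min each; % inhibition of contraction height. μ-selectivity checked with 1000 nM CTAP. IC50 from Hill-equation fit, mean of two to four tissues.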

The target in the next assay is Mu-type opioid receptor (Cavia porcellus, UniProt P97266). Kind of assay: Binding affinity at mu opioid receptor in guinea pig brain by [3H]DAMGO displacement. A digest of the protocol:
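Adult male guinea pig whole-brain membranes in 50 mM Tris-HCl pH 7.4, preincubated 25 °C 30 min to strip endogenous peptides. Buffer contains BSA and peptidase inhibitors. Tritiated ligand at 0.75 nM (delta), 1.0 nM (mu) or 1.5 nM (kappa). Ten concentrations over 800-fold range, in duplicate. Nonspecific binding with 10 µM naltrexone. Incubated 25 °C 3 h, filtered, counted; nonlinear least-squares fit.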

The target in assay [1] is Kappa-type opioid receptor (Cavia porcellus, UniProt P41144). As to the kind of experiment: Binding affinity at kappa opioid receptor in guinea pig brain by [3H]U-69593 displacement. A digest of the protocol:
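Adult male guinea pig whole-brain membranes in 50 mM Tris-HCl pH 7.4, preincubated 25 °C 30 min to strip endogenous peptides. Buffer contains BSA and peptidase inhibitors. Ten concentrations over 800-fold range, in duplicate. Nonspecific binding with 10 µM naltrexone. Incubated 25 °C 3 h, filtered, counted; nonlinear least-squares fit.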

Chain of Kappa-type opioid receptor (P41144 whole entry): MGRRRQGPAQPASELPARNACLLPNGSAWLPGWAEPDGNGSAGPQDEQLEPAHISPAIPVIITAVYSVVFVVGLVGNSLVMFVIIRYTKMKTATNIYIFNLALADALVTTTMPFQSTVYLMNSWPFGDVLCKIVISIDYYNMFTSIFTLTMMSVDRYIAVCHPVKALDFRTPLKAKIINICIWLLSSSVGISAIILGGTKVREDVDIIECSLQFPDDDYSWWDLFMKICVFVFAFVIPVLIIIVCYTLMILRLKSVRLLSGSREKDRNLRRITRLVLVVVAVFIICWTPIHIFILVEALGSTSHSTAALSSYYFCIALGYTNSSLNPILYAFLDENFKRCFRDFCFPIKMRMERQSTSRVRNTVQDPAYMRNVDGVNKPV
Chain of Mu-type opioid receptor (P97266 whole entry): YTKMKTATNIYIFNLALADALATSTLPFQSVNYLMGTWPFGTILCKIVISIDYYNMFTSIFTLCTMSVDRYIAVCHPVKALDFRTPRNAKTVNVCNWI

Regarding `CC[C@H](C)[C@H](NC(=O)[C@H](CCCN=C(N)N)NC(=O)[C@H](CCCN=C(N)N)NC(=O)[C@@H](CC(C)C)NC(=O)[C@H](Cc1ccccc1)NC(=O)CNC(=O)CNC(=O)[C@@H](N)Cc1ccc(O)cc1)C(=O)N[C@@H](CCCN=C(N)N)C(=O)N1CCC[C@H]1C(=O)N[C@@H](CCCCN)C(N)=O`, the IC50 in the assay listed under Cavia porcellus came out at 94 nM. In the case of `CC[C@H](C)[C@H](NC(=O)[C@H](CCCN=C(N)N)NC(=O)[C@H](CCCN=C(N)N)NC(=O)C(CC(C)C)NC(=O)[C@H](Cc1ccccc1)NC(=O)CNC(=O)CNC(=O)[C@@H](N)Cc1ccc(O)cc1)C(=O)N[C@@H](CCCN=C(N)N)C(=O)N1CCC[C@H]1C(=O)N[C@H](CCCCN)C(N)=O` (stereo in doubt), the IC50 is 5.2 nM at Mu-type opioid receptor and 0.3 nM in the assay filed under Cavia porcellus. For `CC[C@H](C)[C@H](NC(=O)[C@H](CCCN=C(N)N)NC(=O)[C@H](CCCN=C(N)N)NC(=O)[C@H](CC(C)C)NC(=O)[C@H](Cc1ccccc1)NC(=O)CNC(=O)CNC(=O)[C@@H](N)Cc1ccc(O)cc1)C(=O)N[C@@H](CCCN=C(N)N)C(=O)N1CCC[C@H]1C(=O)NC(CCCCN)C(N)=O` (stereo in doubt) the same measures were 9.9 nM and 1.07 nM.

With `CC[C@H](C)[C@@H]1NC(=O)[C@H](CCCN=C(N)N)NC(=O)[C@H](CCCN=C(N)N)NC(=O)[C@H](NC(=O)[C@H](Cc2ccccc2)NC(=O)CNC(=O)CNC(=O)[C@@H](N)Cc2ccc(O)cc2)C(C)(C)SSC[C@H](C(N)=O)NC(=O)[C@@H]2CCCN2C(=O)[C@H](CCCN=C(N)N)NC1=O`, the figures for the IC50 (in assay [1]; on Mu-type opioid receptor) were 18 nM and 51.1 nM, respectively. With `CC[C@H](C)[C@@H]1NC(=O)[C@H](CCCN=C(N)N)NC(=O)[C@H](CCCN=C(N)N)NC(=O)[C@@H](NC(=O)[C@H](Cc2ccccc2)NC(=O)CNC(=O)CNC(=O)[C@@H](N)Cc2ccc(O)cc2)CSSC(C)(C)[C@H](C(N)=O)NC(=O)[C@@H]2CCCN2C(=O)[C@H](CCCN=C(N)N)NC1=O`, the figures for the IC50 (in assay [1]; at Mu-type opioid receptor) were 1 nM and 17 nM, respectively. The like results for `CC[C@H](C)[C@@H]1NC(=O)[C@H](CCCN=C(N)N)NC(=O)[C@H](CCCN=C(N)N)NC(=O)[C@H](NC(=O)[C@H](Cc2ccccc2)NC(=O)CNC(=O)CNC(=O)[C@@H](N)Cc2ccc(O)cc2)CSSC(C)(C)[C@H](C(N)=O)NC(=O)[C@@H]2CCCN2C(=O)[C@H](CCCN=C(N)N)NC1=O` were, in that order, 100 nM and 108 nM. As to `CC[C@H](C)[C@@H]1NC(=O)[C@H](CCCN=C(N)N)NC(=O)[C@H](CCCN=C(N)N)NC(=O)[C@H](NC(=O)[C@H](Cc2ccccc2)NC(=O)CNC(=O)CNC(=O)[C@@H](N)Cc2ccc(O)cc2)C(C)(C)SSC(C)(C)[C@@H](C(N)=O)NC(=O)[C@@H]2CCCN2C(=O)[C@H](CCCN=C(N)N)NC1=O`, the IC50 in assay [1] came out at 26.1 nM; at Mu-type opioid receptor, 224 nM. For `CC[C@H](C)[C@@H]1NC(=O)[C@H](CCCN=C(N)N)NC(=O)[C@H](CCCN=C(N)N)NC(=O)[C@H](NC(=O)[C@H](Cc2ccccc2)NC(=O)CNC(=O)CNC(=O)[C@@H](N)Cc2ccc(O)cc2)C(C)(C)SSC[C@@H](C(N)=O)NC(=O)[C@@H]2CCCN2C(=O)[C@H](CCCN=C(N)N)NC1=O` the same measures were 87.1 nM and 87.1 nM. As to `CC[C@H](C)[C@@H]1NC(=O)[C@H](CCCN=C(N)N)NC(=O)[C@H](CCCN=C(N)N)NC(=O)[C@H](NC(=O)[C@H](Cc2ccccc2)NC(=O)CNC(=O)CNC(=O)[C@@H](N)Cc2ccc(O)cc2)C(C)(C)SSC(C)(C)[C@H](C(N)=O)NC(=O)[C@@H]2CCCN2C(=O)[C@H](CCCN=C(N)N)NC1=O`, the IC50 in assay [1] is 70.5 nM; on Mu-type opioid receptor it was 563 nM.
